According to ChEMBL document CHEMBL1140527, “Synthesis and antimicrobial activity of some novel nucleoside analogues of adenosine and 1,3-dideazaadenosine” (2007):

Tests used:
Assay type in all cases: functional
Mucor = assay: Antifungal activity against Mucor sp. by disc diffusion method
How it was run: (§1)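 Fungi were screened first by disc diffusion on corn meal agar, with M-3 broth susceptibility test medium. MIC was then determined by broth dilution.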

Cryptococcus neoformans = assay: Antifungal activity against Cryptococcus neoformans by disc diffusion method; how it was run: as §1
Streptococcus = assay: Antibacterial activity against Streptococcus group D after 18 to 24 hrs by disc diffusion method
How it was run: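 Kirby-Bauer disc diffusion: sterile 6 mm filter-paper discs impregnated with compound at 1.5, 1.1, 0.57, 0.28, 0.14 and 0.07 per mL. Discs showing zones were followed by broth dilution: doubling dilutions in 50% DMSO–H2O, inoculum to 0.5 McFarland, 37 °C for 18–24 h. MIC was the lowest dilution preventing visible turbidity. The initial solution (12.5% DMSO) was not scored.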

Talaromyces marneffei = assay: Antifungal activity against Penicillium marneffei by disc diffusion method; how it was run: as §1
Aspergillus fumigatus = assay: Antifungal activity against Aspergillus fumigatus by disc diffusion method; how it was run: as §1
Candida albicans = assay: Antifungal activity against Candida albicans by disc diffusion method; how it was run: as §1

Measured: MIC

C=CCSC[C@H]1O[C@@H](n2cnc3c([N+](=O)[O-])cccc32)[C@H](O)[C@@H]1O
1.25 µM: Streptococcus
0.38 µM: all other assays above

CN[C@H](CC(C)C)C(=O)N[C@H]1C(=O)N[C@@H](CC(N)=O)C(=O)N[C@H]2C(=O)N[C@H]3C(=O)N[C@H](C(=O)N[C@H](C(=O)O)c4cc(O)cc(O)c4-c4cc3ccc4O)[C@H](O)c3ccc(c(Cl)c3)Oc3cc2cc(c3O[C@@H]2O[C@H](CO)[C@@H](O)[C@H](O)[C@H]2O[C@H]2C[C@](C)(N)[C@H](O)[C@H](C)O2)Oc2ccc(cc2Cl)[C@H]1O [VANCOMYCIN]
0.78 µM: Streptococcus

Clc1ccc(COC(Cn2ccnc2)c2ccc(Cl)cc2Cl)c(Cl)c1 (stereo not given) [MICONAZOLE]
not listed: Streptococcus
0.77 µM: all other assays above

C=CCSC[C@H]1O[C@@H](n2c(CC)nc3c([N+](=O)[O-])cccc32)[C@H](O)[C@@H]1O
not listed: Streptococcus
2 µM: all other assays above

Nc1ncnc2c1ncn2[C@@H]1O[C@H](CSCCC(=O)O)[C@@H](O)[C@H]1O
0.755 µM: Streptococcus
1.5 µM: all other assays above

Nc1cccc2c1ncn2[C@@H]1O[C@H](CSCCC(=O)O)[C@@H](O)[C@H]1O
0.38 µM: Streptococcus
0.75 µM: all other assays above

CCOC(=O)CCSC[C@H]1O[C@@H](n2cnc3c(N)cccc32)[C@H](O)[C@@H]1O
0.19 µM: Streptococcus
0.38 µM: all other assays above

OC(Cn1cncn1)(Cn1cncn1)c1ccc(F)cc1F [FLUCONAZOLE]
not listed: Streptococcus
0.52 µM: all other assays above
